Published values of several laboratories.
Each line is one published result; the experiments were not run side by side.
Target: MAP kinase-interacting serine/threonine-protein kinase 2 (MKNK2, Homo sapiens, UniProt Q9HBH9)

The inhibition of `C=CC(=O)N1CCC([C@@H]2CCNc3c(C(N)=O)c(-c4ccc(Oc5ccccc5)cc4)nn32)CC1` is reported as 22% (enzyme activity, inhibitor; 1 µM).
The remaining binding of `CCCCC(=O)Nc1ccc(-c2ccc3ncn(CCC)c(=O)c3c2)cn1` is reported as 100% (binding, competition with immobilised ligand; 0.5 µM).
For `COc1ccc2oc(-c3ccc4nc(N)oc4c3)c/c(=N\c3ccccc3NC(=O)CCN)c2c1`, the remaining binding was 93% (binding; 1 µM).
`CO[C@@H]1[C@H](N(C)C(=O)c2ccccc2)C[C@H]2O[C@]1(C)n1c3ccccc3c3c4c(c5c6ccccc6n2c5c31)C(=O)NC4` gave an inhibition of 30% (enzyme activity, inhibitor; 1 µM).
`CC(C)S(=O)(=O)c1ccc2nccc(Nc3ccc4sc(C5CCCC5)nc4c3)c2c1` has an activity vs control of 101% (enzyme activity, inhibitor; 1 µM).
The remaining binding of `Cc1ccc(NC(=O)c2ccnc(C(F)(F)F)c2)cc1-c1cc(OCCO)nc(N2CCOCC2)c1` is reported as 79% (binding, competition with immobilised ligand; 1 µM).
For `C1=C/COCc2cc(ccc2OCCN2CCCC2)Nc2nccc(n2)-c2cccc(c2)COC/1`, the remaining binding was 59% (binding; 0.1 µM).
`CN1CCN(C(=O)c2ccc(NC(=O)Nc3ccc(N(C)c4ccnc(Nc5ccc(CS(C)(=O)=O)cc5)n4)cc3)cc2)CC1` has a remaining binding of 4.2% (binding, competition with immobilised ligand; 1 µM).
`N#Cc1ccc(NC(=O)Nc2ccccc2)cc1` has a remaining binding of 46% (cell-free assay, competition with immobilised ligand; 25 µM).
